Results on four compounds are retold here after ChEMBL document CHEMBL1132707, “1-(N-alkylamino)-11-(N-ethylamino)-4,8-diazaundecanes: simple synthetic polyamine analogues that differentially alter tubulin polymerization” (J Med Chem, 1999).

Holding throughout (type): protein assay
In experiment [1] the target is T1, Tubulin (Bos taurus) (UniProt Q6B856+Q862L2+Q862F3). Kind of experiment: The compound (1 mM) + spermine (1 mM) mixture was evaluated for its effect on tubulin polymerization in the absence of MAPS as rate =change in OD340/min. The procedure, abridged: (§1)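 MAP-free purified tubulin, thawed immediately before use. Buffer A (0.1 M MES pH 6.7, 1.0 mM MgCl2, 0.5 mM EGTA), no GTP or organic solvent, with 1 mM analogue (or analogue plus 1 mM spermine), warmed to 37 °C. Started by 10-fold dilution of 10 mg/mL tubulin. OD340 followed from 30 s, equilibrium read at 10 min. At least three determinations, variation ≤10%.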

For experiment [2], the target named is T1, Tubulin (Bos taurus). As to the kind of experiment: The compound was evaluated for its effect on tubulin polymerization in the presence of MAPS as equilibrium reading (20 min reading). The procedure, abridged: (§2)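 MAP-rich tubulin, thawed just before the reaction. Buffer A (0.1 M MES pH 6.7, 1.0 mM MgCl2, 0.5 mM EGTA) containing 1 mM analogue (or analogue plus 1 mM spermine), equilibrated at 37 °C. Started by 7.5-fold dilution of 7.5 mg/mL tubulin. OD340 followed from 30 s, equilibrium read at 20 min. At least three determinations, variation ≤10%.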

Experiment [3] has as its target T1, Tubulin (Bos taurus). As to the kind of experiment: The compound (1 mM) + spermine (1 mM) mixture was evaluated for its effects on tubulin polymerization in the absence of MAPS as equilibrium reading (10 min reading). The method in brief:
as §1

The target of experiment [4] is T1, Tubulin (Bos taurus). As to the kind of experiment: The compound (1 mM) + spermine (1 mM) mixture was evaluated for its effects on tubulin polymerization in the presence of MAPS as rate =change in OD340/min. The method in brief: as §2
Experiment [5] deals with T1, Tubulin (Bos taurus). As to the kind of experiment: The compound was evaluated for its effect on tubulin polymerization in the absence of MAPS as rate =change in OD340/min. The method in brief: as §1
Experiment [6] deals with T1, Tubulin (Bos taurus). As to the kind of experiment: The compound was evaluated for its effect on tubulin polymerization in the presence of MAPS as rate =change in OD340/min. The procedure, abridged: as §2
The target of experiment [7] is T1, Tubulin (Bos taurus). As to the kind of experiment: The compound (1 mM) + spermine (1 mM) mixture was evaluated for its effects on tubulin polymerization in the presence of MAPS as equilibrium reading (20 min reading). The procedure, abridged:
as §2

Experiment [8] has as its target T1, Tubulin (Bos taurus). As to the kind of experiment: The compound was evaluated for its effect on tubulin polymerization in the absence of MAPS as equilibrium reading (10 min reading). The method in brief: as §1

Molecules are shown by their SMILES.

In the case of `CCNCCCNCCCNCCCNC[C@@H](C)CC`, the Rate at Tubulin (Bos taurus) [1] worked out at 0.205. Further, the Equilibrium OD340 on Tubulin (Bos taurus) [2] was 0.247; on Tubulin (Bos taurus) [3], 1.09; at Tubulin (Bos taurus) [7], 0.392; on Tubulin (Bos taurus) [8] it was 1.79. Moreover, the Rate (delta OD340 min-1) on Tubulin (Bos taurus) [4] was 0.069; on Tubulin (Bos taurus) [5], 0.69; on Tubulin (Bos taurus) [6], 0.021.
In the case of `NCCCNCCCCNCCCN`, the Equilibrium OD340 at Tubulin (Bos taurus) [2] came to 0.624; at Tubulin (Bos taurus) [8], 1.31. Moreover, the Rate (delta OD340 min-1) on Tubulin (Bos taurus) [5] amounted to 0.14; at Tubulin (Bos taurus) [6] it was 0.055.
On to `CCNCCCNCCCNCCCNCC1CCCCCC1`, for which the Rate (delta OD340 min-1) on Tubulin (Bos taurus) [1] was 0.131; at Tubulin (Bos taurus) [4], 0.16; at Tubulin (Bos taurus) [5], 0.37; at Tubulin (Bos taurus) [6], 0.25. Besides, the Equilibrium OD340 on Tubulin (Bos taurus) [2] amounted to 1.3; on Tubulin (Bos taurus) [3] it was 1.71; on Tubulin (Bos taurus) [7] it was 1.01; on Tubulin (Bos taurus) [8] it was 2.42.
In the case of `CCNCCCNCCCNCCCNCC1CC1`, the Rate (delta OD340 min-1) at Tubulin (Bos taurus) [1] is 0.131; at Tubulin (Bos taurus) [4], 0.031; at Tubulin (Bos taurus) [5] it was 0.096; at Tubulin (Bos taurus) [6] it was 0.036. In addition, the Equilibrium OD340 at Tubulin (Bos taurus) [2] came to 0.098; at Tubulin (Bos taurus) [3], 1.08; on Tubulin (Bos taurus) [7] it was 0.514; at Tubulin (Bos taurus) [8] it was 0.563.
